For one data set, the target named is Tubulin (Homo sapiens) (UniProt P68371+Q9H4B7+P0DPH7+P68366+Q13509+Q71U36+P04350+Q3ZCM7+P07437+P68363+Q9BQE3+Q6PEY2+Q13885+Q9BVA1+Q9BUF5). In words: Induction of microtubule cytoskeleton disruption in human HepG2 cells assessed as microtubule shrinkage to the cell border at 10 nM measured after 24 hrs by Hoechst 33342 staining based immunofluorescence confocal microscopy analysis. The procedure, abridged: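 Fixed in ice-cold methanol/acetic acid 3:1, permeabilized 0.3% Triton X-100, blocked 5% BSA. Mouse anti-tubulin overnight at 4 °C, then TRITC anti-mouse IgG 2 h at 37 °C. Imaged by laser scanning confocal microscopy.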

Data set [1] relates to HepG2. Kind of data set: Induction of cell cycle arrest in human HepG2 cells assessed as accumulation in S phase at 10 nM incubated for 24 hrs by propidium iodide staining based flow cytometry (reference value: 26.65%). The format is functional. In general terms: A flow cytometer gives signals particle by particle.
Data set [2] can be described thus: Inhibition of porcine brain tubulin polymerization measured every 60 sec for 60 mins in presence of GTP by fluorescence assay. More on the design: species or system Sus scrofa. A digest of the protocol: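 Fluorescence kit assay using 2 mg/mL porcine brain tubulin with 2 mM MgCl₂, 0.5 mM EGTA, 1 mM GTP and 15% glycerol. Compound at various concentrations preincubated 1 min at 37 °C before adding the tubulin mix. Read at ex 355/em 460 nm every 60 s for 60 min. IC50 is the concentration giving 50% inhibition at 60 min; mean ± SD of ≥3 independent experiments.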

Data set [3] concerns HepG2. In words: Antiproliferation activity against human HepG2 cells assessed as cell growth inhibition measured after 72 hrs by MTT assay. It is filed as functional. A digest of the protocol: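 Cells grown in RPMI-1640 with 10% FBS at 37 °C, 5% CO2, seeded at 4−7 × 10³ cells/well and left to adhere overnight. Exposed to a range of concentrations for 72 h, then MTT (2.5 mg/mL stock) added for 4 h. Formazan dissolved in DMSO and absorbance read at 570 nm. GI50 taken as the concentration giving 50% growth inhibition, reported as mean ± SD of at least three independent experiments.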
(Formazan colour is commonly taken as a measure of viable cells.)

Data set [4] relates to HepG2. Kind of data set: Induction of apoptosis in human HepG2 cells assessed as necrotic cells at 5 nM incubated for 12 hrs by Annexin V-PE and 7-AAD staining based flow cytometry (reference value: 0.55 %). It is filed as functional. The procedure, abridged:
(§1)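 HepG2 cells seeded at 3 × 10⁵ cells/well, adhered overnight, exposed at 5, 10 or 20 nM for 12 or 24 h. Harvested into Annexin V binding buffer and stained with annexin V-PE and 7-AAD for 15 min at room temperature in the dark, then analysed by flow cytometry. Gates: live (−/−), early apoptotic (+/−), late apoptotic (+/+), necrotic (−/+).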

Data set [5] relates to HepG2. Kind of data set: Induction of apoptosis in human HepG2 cells assessed as necrotic cells at 10 nM incubated for 12 hrs by Annexin V-PE and 7-AAD staining based flow cytometry (reference value: 0.55 %). The format is functional. A digest of the protocol:
as §1

The subject of data set [6] is HepG2. Kind of data set: Induction of apoptosis in human HepG2 cells assessed as decrease in Bcl-2 expression incubated for 24 hrs by Western blot analysis. It is filed as functional, cell-based. As to conditions: dose nM 2.5-20, time 24.0 hrs. A digest of the protocol: (§2)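 Lysates (20 μg protein) separated by 10% PAGE and blotted to PVDF. Probed for Bax, Bcl-2, cleaved caspase-3 and cleaved PARP, detected by ECL and quantified by densitometry.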
In general terms: A western blot detects proteins with antibodies after separation by electrophoresis.

In data set [7] the test system is HepG2. In words: Induction of apoptosis in human HepG2 cells assessed as increase in cleaved caspase-3 expression incubated for 24 hrs by Western blot analysis. The format is functional, cell-based. As to conditions: dose nM 2.5-20, time 24.0 hrs. The procedure, abridged:
as §2

The nature of data set [8]: Selectivity index, ratio of GI50 for cytotoxicity against human L02 cells to GI50 for antiproliferation activity against human HepG2 cells assessed as cell growth inhibition measured after 72 hrs by MTT assay. It is filed as toxicity, cell-based. As to conditions: L02 cells and HepG2 cells, read-out: RatioGI50. A digest of the protocol: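 MTT assay: cells seeded 4–7 × 10³/well, adhered overnight, exposed to a concentration series for 72 h. MTT (2.5 mg/mL stock) added for 4 h, crystals dissolved in DMSO, absorbance read at 570 nm. GI50 is mean ± SD of ≥3 independent experiments. Selectivity = GI50 on normal LO2 / GI50 on HepG2. Resistance fold = GI50 on resistant cells / GI50 on sensitive cells.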

Data set [9] deals with HepG2. In words: Induction of apoptosis in human HepG2 cells assessed as live cells at 10 nM incubated for 12 hrs by Annexin V-PE and 7-AAD staining based flow cytometry (reference value: 92.1%). It is filed as functional. A digest of the protocol:
as §1

Data set [10] relates to HepG2. In words: Induction of apoptosis in human HepG2 cells assessed as necrotic cells at 5 nM incubated for 24 hrs by Annexin V-PE and 7-AAD staining based flow cytometry (reference value: 0.34 %). The format is functional. A digest of the protocol: as §1
In data set [11] the test system is HepG2. Kind of data set: Induction of apoptosis in human HepG2 cells assessed as late apoptotic cells at 10 nM incubated for 24 hrs by Annexin V-PE and 7-AAD staining based flow cytometry (reference value: 2.33 %). The format is functional. A digest of the protocol: as §1
Data set [12] relates to HepG2. Kind of data set: Antitumor activity against human HepG2 cells xenografted in iv dosed Balb/c nude mouse assessed as tumor growth inhibition administered every 2 days for 21 days. The format is functional, organism-based. Conditions: time 21.0 day. The procedure, abridged:
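Nude mice received 200 μL PBS containing HepG2 at 1 × 10⁷ cells/mL subcutaneously in the right armpit. Randomised at 90 mm³ tumour volume, five per group. Compound given iv as a 2.0 mg/mL solution in distilled water, 5 or 10 mg/kg every two days for 21 days, with a water vehicle group. Tumour volume (L × W²/2) and body weight recorded every 3 days. Inhibition = (1 − RTV treated/RTV vehicle) × 100%.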

Data set [13] has as its system HepG2. In words: Induction of cell cycle arrest in human HepG2 cells assessed as accumulation in S phase at 20 nM incubated for 24 hrs by propidium iodide staining based flow cytometry (reference value: 26.65%). It is filed as functional.
Data set [14] deals with HepG2. Kind of data set: Induction of apoptosis in human HepG2 cells assessed as live cells at 20 nM incubated for 12 hrs by Annexin V-PE and 7-AAD staining based flow cytometry (reference value: 92.1%). The format is functional. A digest of the protocol: as §1
In data set [15] the test system is HepG2. In words: Antitumor activity against human HepG2 cells xenografted in Balb/c nude mouse assessed as reduction in tumor volume at 25 mg/kg, ig qd administered for 21 days measured at 3 days interval during compound dosing relative to control. The format is functional. The arrangement: scale not given: the % may be the effect or the level left. As to conditions: time 21 day.

Consider one molecule from ChEMBL document CHEMBL4699650, “SAR Investigation and Discovery of Water-Soluble 1-Methyl-1,4-dihydroindeno[1,2-c]pyrazoles as Potent Tubulin Polymerization Inhibitors” (J Med Chem, 2020).

Active and inactive are the calls of the source. The calls are words filed in the database; no cut-off is given here.

On to `CCOc1cccc(Nc2nn(C)c3c2Cc2cc(OCC)c(OCCCN)cc2-3)c1`, for which the outcome at Tubulin (Homo sapiens) was Active. The Activity was 26.85% with HepG2 [1]; 0.43% with HepG2 [4]; 0.92% in the data set with HepG2 [5]; “Dose-dependent effect” in the data set on HepG2 [6]; “Dose-dependent effect” in the data set on HepG2 [7]; 85.2% with HepG2 [9]. In addition, the Activity is 0.32% with HepG2 [10]; 7.19% in the data set with HepG2 [11]; “Dose-dependent effect” with HepG2 [12]; 8.43% in the data set on HepG2 [13]; 77.7% with HepG2 [14]; 57% with HepG2 [15]. Also, in data set [2], the half-maximal inhibitory concentration (IC50) (commonly the concentration at which inhibition is half-maximal) turned out to be 3700 nM. The GI50 (in general, the concentration that inhibits growth by half) in the data set on HepG2 [3] was found to be 2.4 nM. Also, in data set [8], the selectivity ratio at 72 h was 118.
